From PubChem BioAssay
Rows were chosen to be rich in hits. Some 2.3% of all compounds tested hit in one or more screens of this group.
Rpn11 block – inhibitors of human proteasome Rpn11; O00487; human 26S proteasome, Ub4-pepOG fluorescence polarization; 20S core pre-blocked with epoxomicin; inhibition, % at 20 µM; 360,000 tested, 0.59% active;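 active = inhibition at 20 µM, scaled to each plate's controls, above about 33%, limit read from the data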
Target sequence (O00487 whole entry, looked up): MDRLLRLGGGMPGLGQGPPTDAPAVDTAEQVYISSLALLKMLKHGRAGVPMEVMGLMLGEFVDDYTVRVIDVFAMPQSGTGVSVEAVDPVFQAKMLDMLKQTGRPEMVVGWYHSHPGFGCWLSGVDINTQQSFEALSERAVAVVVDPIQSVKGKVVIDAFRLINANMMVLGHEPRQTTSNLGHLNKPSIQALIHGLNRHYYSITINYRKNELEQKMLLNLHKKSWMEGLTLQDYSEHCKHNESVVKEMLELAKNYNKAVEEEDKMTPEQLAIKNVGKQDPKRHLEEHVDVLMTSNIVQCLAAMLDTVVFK
Myeloid diff MLP – myeloid differentiation induction. AID 624256. 360,000 tested, 1% active. calls only at 10 µM. ER-HoxA9 myeloid progenitors, lysozyme-GFP differentiation, flow cytometry;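 active = normalized GFP-positive differentiation at or above the plate's own cutoff, the solvent-only control mean plus 3 SD; inconclusive = no clear call, values can overlap the other calls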;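 note: cells exposed to compound for four days before flow analysis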
HNF4A DNA FP – change in binding of human HNF4 alpha to DNA | P41235 | HNF4a-FITC DNA binding, fluorescence polarization, 1 h | activity change, % at 10 µM | 360,000 tested, 0.3% active; in the data active = activity change above about 30%, passing the limit was not always enough
CSN inh – inhibitors of human CSN-mediated cullin deneddylation. Purified CSN, SCF-Nedd8-OG deneddylation, fluorescence polarization. 360,000 tested, 0.38% active. inhibition, % at 12.5 µM. Q92905;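 active = pattern-corrected inhibition above about 35%, with an unprinted fluorescence ratio check between 0.5 and 1.5, limit read from the data, passing the limit was not always enough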;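 note: 0% = enzyme with substrate and 100% = substrate without enzyme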
Target sequence (Q92905 whole entry, looked up, one chain of several): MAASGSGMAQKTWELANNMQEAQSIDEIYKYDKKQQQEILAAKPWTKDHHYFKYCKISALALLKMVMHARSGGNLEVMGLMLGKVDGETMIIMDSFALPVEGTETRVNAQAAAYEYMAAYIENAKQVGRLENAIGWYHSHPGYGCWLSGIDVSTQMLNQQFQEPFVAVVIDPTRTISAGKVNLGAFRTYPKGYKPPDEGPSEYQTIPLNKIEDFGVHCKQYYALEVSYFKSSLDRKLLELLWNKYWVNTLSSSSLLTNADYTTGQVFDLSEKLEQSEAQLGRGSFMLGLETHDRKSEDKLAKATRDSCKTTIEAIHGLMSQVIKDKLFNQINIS
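Material: purified human Csn5 enzyme expressed in HEK293T cells / Medium: Tris buffer pH 7.5, NaCl, DTT, Tween-20, trehalose, ovalbumin / Compound dosing: 12.5 µM single point / Schedule: 90 min incubation of compound, enzyme and substrate at room temperature / Signal: fluorescence polarization of the substrate / Control set: no-enzyme wells high, enzyme-with-substrate wells low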
TPT1 inh – blocks Candida albicans tRNA 2'-phosphotransferase; inhibition, % at 5 µM; 300,000 tested, 0.81% active; recombinant caTPT1, FP RNA substrate dephosphorylation; AID 1962;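 active = inhibition above the mean of all tested compounds plus 3 SD, set per screening campaign, cut at about 24% in these data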;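 note: plate controls were DMSO alone for no effect and ferristatin control at 100 nM for full effect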
Rpn11 confirm – confirmation of human proteasome Rpn11 inhibitors | shares compounds with Rpn11 block | purified human 26S proteasome, Ub4-pepOG fluorescence polarization; proteasome pretreated with epoxomicin | inhibition, % at 20 µM | 1,900 tested, 29% active | AID 602318
MMP-2 inh – MMP-2 (human) inhibition counter-screen; shares compounds with Rpn11 block; inhibition, % at 20 µM; recombinant MMP-2, FRET peptide cleavage fluorescence; 1,900 tested, 4% active; AID 602330;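 note: human MMP-2 activated beforehand with APMA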
Thrombin inh – thrombin (bovine) inhibition counter-screen | inhibition, % at 20 µM | 1,900 tested, 13% active | shares compounds with Rpn11 block | bovine thrombin cleavage of Ub4-pepOG, fluorescence polarization;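 active = mean inhibition at least 40% at 20 µM, or signal 3 deviations below plate average, so some actives read negative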;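 note: plate controls were thrombin with DMSO for no effect and buffer wells lacking thrombin for full effect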
Numbers without * were called inactive; i = inactive; ? = inconclusive; . = no result given; + = active, no number. Cut-off read from the data, not from the text of the source, unless noted: active = inhibition above about 40%; inactive = the rest.

SMILES	Rpn11 block	Myeloid diff MLP	HNF4A DNA FP	CSN inh	TPT1 inh	Rpn11 confirm	MMP-2 inh	Thrombin inh
COc1ccccc1NC(=O)Cn1c(C)nc2c(sc(=S)n2Cc2ccco2)c1=O	57.9*	i	2.8	-0.1	-1.3	7.3	-36.5	0.7
CC(C)n1nnnc1C1c2ccccc2C(=O)N1C1CC1 (stereo not drawn)	.	.	-2.1	2.0	.	.	.	.
Cc1ccc(C(=O)O)cc1NC(=S)NC(=O)c1ccc(-c2ccc(Cl)cc2)o1	48.5*	i	1.3	-0.3	2.6	13.2	44.9*	-22.8
COc1cccc(-c2csc(N3CCN(C(=S)Nc4ccccc4Cl)CC3)n2)c1	10.2	i	5.1	-0.9	1.6	.	.	.
CCOC(=O)c1c(C)cc2c(CO)n[nH]c(=O)c2c1C	-8.6	i	-0.5	-5.9	.	.	.	.
CCOC(=O)C1=C[C@@H](C(C)C)N(S(=O)(=O)c2ccc(C)cc2)[C@H]1c1ccc(C(F)(F)F)cc1	0.9	i	-2.7	-1.9	.	.	.	.
CN(Cc1ccc2nsnc2c1)C(=O)C1CCC(=O)N(CCc2ccccc2)C1 (stereo not drawn)	-3.7	i	0.1	-4.1	.	.	.	.
Cc1nnc(SCc2nc3sc4c(c3c(=O)[nH]2)CCCC4)[nH]c1=O	61.4*	i	17.8	17.2	20.7	21.3	-6.2	83.9*
O=C(/C=C/c1ccc(Br)cc1)NC(=S)Nc1ccc(S(=O)(=O)Nc2nccs2)cc1	128.7*	i	-43.9	74.8*	-2.0	21.6	18.2	-0.4
COc1ccc(-c2ccc(NC(=O)c3ccc(Br)o3)cc2)nn1	76.9*	i	0.5	2.6	0.0	13.0	16.1	-20.7
Cc1ccc2oc(=O)c(/C=C(\O)c3ccco3)nc2c1	66.5*	i	41.0*	-2.6	4.0	70.0*	-31.5	-12.7
Oc1ccc(Cl)c(CN2CCN(c3ncc(Cc4ccccc4)cn3)CC2)c1	.	i	1.8	-4.4	.	.	.	.
Cc1cc(-c2ccc(S(=O)(=O)N(C)c3ccc(C)c(C)c3)s2)on1	40.5*	?	1.1	3.5	-1.4	43.1*	8.9	40.4*
O=C1CCC[C@@H]2Cc3nc4cc5c(cc4cc3[C@@H]3CCN1[C@H]23)OCO5	-3.9	i	-0.6	-5.7	.	.	.	.
CCc1ccc(NC(=O)C(=O)c2ccccc2NC(C)=O)cc1	-1.3	i	1.1	1.8	.	.	.	.
CS(=O)(=O)N1CCc2cc(-c3csc(NC(=O)C(c4ccccc4)c4ccccc4)n3)ccc21	5.4	i	0.4	6.6	2.8	.	.	.
O=C(N/N=C/c1sc(N2CCOCC2)nc1-c1ccccc1)c1ccccc1O	57.8*	i	3.5	2.8	8.1	11.9	-34.1	-7.5
O=C(c1ccc(S(=O)(=O)Cc2cc(F)ccc2F)c([N+](=O)[O-])c1)N1CCCC1	3.2	i	1.1	-2.0	0.2	.	.	.
CCc1ccc(C(=O)COC(=O)c2ccc(-c3nnc(-c4ccccc4)o3)cc2)cc1	44.3*	i	-3.7	1.2	-2.1	8.0	5.4	-12.5
CN1/C(=C\C=N\NC(=O)c2ccc(O)cc2)C(C)(C)c2ccccc21	71.7*	+	38.4*	32.6	-13.3	38.4	-30.9	7.0
COc1ccc(OC)c(NC(=O)c2ccc3c(=O)n(CCc4ccccc4)c(=S)[nH]c3c2)c1	-6.1	i	6.2	2.0	-2.1	.	.	.
CCCCc1ccc(NC(=O)CC(C)(C)C)cc1	-3.5	i	-1.8	4.0	0.8	.	.	.
O=C(CN1CCN(C(=O)c2cccs2)CC1)NC1CCCCC1	41.5*	i	0.4	-0.9	2.0	-9.1	-33.5	-24.1
O=C(/C=C/c1cccs1)Nc1cccc(NC(=O)/C=C/c2cccs2)n1	45.0*	i	12.4	6.2	7.5	56.4*	17.7	41.0*
CCOc1ccc(C(=O)NCC(c2cccs2)N2CCOCC2)cc1 (stereo not drawn)	-0.7	i	-1.1	3.4	.	.	.	.
SMILES	Rpn11 block	Myeloid diff MLP	HNF4A DNA FP	CSN inh	TPT1 inh	Rpn11 confirm	MMP-2 inh	Thrombin inh
CCCCc1ccc(NC(=O)CC(C)=O)cc1	59.1*	i	1.4	1.6	0.6	-14.2	24.1	-19.8
COc1ccc(S(=O)(=O)N2CCCC(C(=O)NCCC(C)C)C2)cc1 (stereo not drawn)	0.0	i	-0.4	2.3	-0.1	.	.	.
Nc1cc(=O)[nH]c(SCC(=O)N2N=C(c3ccc(Cl)cc3)CC2c2ccco2)n1 (stereo not drawn)	43.9*	i	8.3	8.3	2.8	3.4	-40.3	-5.9
COc1cc2ccc(C(C)=NNC(N)=S)cc2cc1OC	83.3*	+	-0.7	-1.8	.	-9.9	2.8	-13.0
COC(=O)Nc1ccc([N+](=O)[O-])cc1OC	-8.3	i	1.8	-10.6	0.0	.	.	.
Cc1cc(Cl)ccc1-c1nc(NC(C)C)nc2ccsc12	3.4	i	-2.8	-7.0	.	.	.	.
O=C(N/N=C/c1ccc(Br)cc1)c1ccc(NC(=O)c2ccccc2)cc1	139.7*	i	30.7	-2.0	.	-1.3	-24.3	-10.4
N#C/C(=C\c1ccc(Cl)cc1)C(=O)Nc1cccnc1	90.6*	i	-10.8	-0.5	-2.1	-8.1	-34.0	-7.4
COC(=O)c1c(-c2cccnc2)csc1NC(=O)c1ccc2c(c1)OCO2	51.6*	i	14.1	10.1	21.2	52.1*	-19.8	21.1
CC1(C(=O)NS(=O)(=O)c2ccccc2)CCN1C(=O)c1ccc(C2CCCCC2)cc1 (stereo not drawn)	-1.5	i	0.9	1.9	.	.	.	.
CC(=O)c1sc2nc(-c3cccs3)ccc2c1N	6.0	i	6.1	6.9	12.7	.	.	.
C=CCOc1cccc(C2C(C(=O)c3ccco3)=C(O)C(=O)N2Cc2cccnc2)c1 (stereo not drawn)	4.4	i	0.7	1.7	2.9	.	.	.
CS(=O)(=O)N(CC(=O)Nc1ccc2c(c1)OCCO2)c1ccc2c(c1)OCO2	149.7*	i	-6.7	-0.1	-1.6	-5.9	-24.9	-4.6
CC(=O)NCCCc1nc2ccccc2n1Cc1ccccc1F	-10.3	i	-4.2	1.8	1.6	.	.	.
O=C(NCc1n[nH]c(=S)n1-c1ccc(F)cc1)c1ccc(S(=O)(=O)N2CCOCC2)cc1	92.1*	i	32.3*	1.1	-1.9	-5.5	52.8*	-10.1
CC(Nc1ccc(Br)cn1)c1cc(Cl)ccc1O (stereo not drawn)	72.8*	i	29.7	-6.1	.	5.6	8.3	4.2
CCCCOC(=O)c1ccc(NC(=O)C(CCS(C)(=O)=O)NC(C)=O)cc1 (stereo not drawn)	35.8*	i	4.6	1.7	5.4	-15.0	-37.5	-7.9
